Data taken from ChEMBL document CHEMBL2057141, “Imidazolopiperazines: lead optimization of the second-generation antimalarial agents” (J Med Chem, 2012).

Assays:
Plasmodium falciparum [1] = test: Antimalarial activity against Plasmodium falciparum 3D7 after 72 hrs by SYBR green fluorescence assay; format: functional, organism-based; details: 3D7, 72 h
Procedure, shortened: (§1)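 P. falciparum grown in O+ erythrocytes, screened in medium without human serum plus 0.5% Albumax II. Twelve-point half-log dilutions up to 10 μM final. 0.3% parasitemia, 2.5% hematocrit; 72 h at 37 °C under low-oxygen gas. Lysis buffer with SYBR Green added, 24 h at 25 °C, fluorescence read at 485/530 nm.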

Plasmodium falciparum [2] = test: Antimalarial activity against Plasmodium falciparum W2 after 72 hrs by SYBR green fluorescence assay; format: functional, organism-based; details: W2, 72 h; procedure, shortened: as §1
[3] = Permeability of the compound by PAMPA; format: ADME
Procedure, shortened: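 PAMPA in 96-well filter plates. Permeated compound quantified by UV absorbance at 260–290 nm. Reported as percentage absorbed.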

[4] = Apparent permeability across apical to basolateral side in human Caco2 cells by LC/MS analysis; format: ADME, cell-based; details: Caco-2
Procedure, shortened: (§2)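 Caco-2 monolayers in 96-well format. Compound measured in apical and basolateral chambers by LC/MS, giving Papp in the A–B and B–A directions. Values reported in cm/s × 10⁶.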

[5] = Apparent permeability across basolateral to apical side in human Caco2 cells by LC/MS analysis; format: ADME, cell-based; details: Caco-2; procedure, shortened: as §2
[6] = Volume of distribution in Balb/c mouse at 5 mg/kg, iv; format: ADME, organism-based; design: dose 5 mg/kg, route intravenous; details: in vivo
Procedure, shortened: (§3)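 Male Balb/c mice (n = 3 per group). Compound as a 2.5 mg/mL solution in PEG300/D5W 3:1, filtered. Given by lateral tail vein at 5 mg/kg (2 mL/kg) or orally at 20 mg/kg (8 mL/kg). Six serial 50 μL retro-orbital blood samples to 24 h, heparinized plasma. Plasma extracted with acetonitrile:methanol 3:1 with internal standard, LC-MS/MS. Noncompartmental analysis; F = AUCpo×dose_iv/AUCiv×dose_po.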

[7] = Clearance in Balb/c mouse plasma at 5 mg/kg, iv; format: ADME, organism-based; design: dose 5 mg/kg, route intravenous; procedure, shortened: as §3
[8] = Half life in Balb/c mouse at 5 mg/kg, iv; format: ADME, organism-based; design: dose 5 mg/kg, route intravenous; details: in vivo; procedure, shortened: as §3
Mus musculus [9] = test: AUC (0 to 24 hrs) in Balb/c mouse at 5 mg/kg, iv; format: ADME, organism-based, Plasma; design: time < 24 hr, dose 5 mg/kg, route intravenous; details: in vivo; procedure, shortened: as §3
[10] = Cmax in Balb/c mouse at 20 mg/kg, po; format: ADME, organism-based; design: dose 20 mg/kg, route oral; details: in vivo; procedure, shortened: as §3
[11] = Tmax in Balb/c mouse at 20 mg/kg, po; format: ADME, organism-based; design: dose 20 mg/kg, route oral; details: in vivo; procedure, shortened: as §3
[12] = Half life in Balb/c mouse at 20 mg/kg, po; format: ADME, organism-based; design: dose 20 mg/kg, route oral; details: in vivo; procedure, shortened: as §3
Mus musculus [13] = test: AUC (0 to 24 hrs) in Balb/c mouse at 20 mg/kg, po; format: ADME, organism-based, Plasma; design: time < 24 hr, dose 20 mg/kg, route oral; details: in vivo; procedure, shortened: as §3
Mus musculus [14] = test: Oral bioavailability in Balb/c mouse at 20 mg/kg; format: ADME, organism-based; details: in vivo; procedure, shortened: as §3
Plasmodium berghei [15] = test: Antimalarial activity against Plasmodium berghei ANKA expressing GFP infected in NMRI mouse assessed as increase of mouse survival at 30 mg/kg, po administered 24 hrs post infection (reference value: 6 to 7 days); format: functional
Plasmodium berghei [16] = test: Antimalarial activity against Plasmodium berghei ANKA expressing GFP infected in NMRI mouse assessed as increase of mouse survival at 100 mg/kg, po administered 24 hrs post infection (reference value: 6 to 7 days); format: functional
Rattus norvegicus [17] = test: (§4) Cmax in Wistar rat at 10 mg/kg, po; format: ADME, organism-based; design: dose 10 mg/kg, route oral; details: in vivo, BLD = below limit of detection
Procedure, shortened: (§5)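 Rat snapshot PK: two Wistar rats dosed orally at 10 mg/kg, formulated at 2.5 mg/mL in 75% PEG300/25% D5W. Blood (100 μL) taken at 0.5, 1, 3 and 5 h post dose. Plasma pooled by sampling time, then analysed by LC-MS/MS.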

[18] = Metabolic stability in mouse liver microsomes assessed as hepatic extraction ratio by LC/MS/MS analysis; format: ADME, Microsome
Procedure, shortened: (§6)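 Liver microsomes (human, mouse, rat). Compound depletion followed by LC/MS/MS. Loss of parent used to derive in vitro half-life and hepatic extraction ratio.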

[19] = Metabolic stability in mouse liver microsomes assessed as hepatic extraction ratio by LC/MS/MS analysis in presence of CYP; format: ADME, Microsome; procedure, shortened: as §6
[20] = Metabolic stability in rat liver microsomes assessed as hepatic extraction ratio by LC/MS/MS analysis in presence of CYP; format: ADME, Microsome; procedure, shortened: as §6
[21] = Metabolic stability in human liver microsomes assessed as hepatic extraction ratio by LC/MS/MS analysis in presence of CYP; format: ADME, Microsome; procedure, shortened: as §6
Plasmodium berghei [22] = test: Antimalarial activity against Plasmodium berghei ANKA expressing GFP infected in NMRI mouse assessed as reduction of parasite level in blood at 30 mg/kg, po administered 24 hrs post infection measured after 72 hrs post infection by flow cytometry; format: functional; design: scale not given: the % may be the effect or the level left
Procedure, shortened: (§7)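 Female NMRI mice (20–22 g, n=3) are infected i.v. with 2×10^7 P. berghei GFP ANKA-infected erythrocytes. Oral compound in 75% PEG300/25% D5W is given at 10 mL/kg, once at 24 h or daily at 24/48/72 h post-infection. Parasitemia is read by flow cytometry at 72 h (single dose) or 96 h (triple dose). Activity is % reduction of mean parasitemia versus untreated controls.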

Plasmodium berghei [23] = test: Antimalarial activity against Plasmodium berghei ANKA expressing GFP infected in NMRI mouse assessed as increase of mouse survival at 30 mg/kg, po administered 24 hrs post infection qd for 3 days (reference value: 6 to 7 days); format: functional
[24] = AUC (0 to 5 hrs) in Wistar rat at 10 mg/kg, po; format: ADME, organism-based; design: dose 10 mg/kg, route oral; details: plasma
[25] = as §4; format: ADME, organism-based; design: dose 10 mg/kg, route oral; details: Wistar, in vivo; procedure, shortened: as §5
Rattus norvegicus [26] = test: Dose normalized AUC (0 to 5 hrs) in Wistar rat at 10 mg/kg, po; format: ADME, organism-based; design: dose 10 mg/kg, route oral; details: in vivo; procedure, shortened: as §5
Plasmodium berghei [27] = test: Antimalarial activity against Plasmodium berghei ANKA expressing GFP infected in NMRI mouse assessed as reduction of parasite level in blood at 30 mg/kg, po administered 24 hrs post infection qd for 3 days measured after 96 hrs post infection by flow cytometry; format: functional; design: scale not given: the % may be the effect or the level left; procedure, shortened: as §7
Plasmodium berghei [28] = test: Antimalarial activity against Plasmodium berghei ANKA expressing GFP infected in NMRI mouse assessed as reduction of parasite level in blood at 100 mg/kg, po administered 24 hrs post infection measured after 72 hrs post infection by flow cytometry; format: functional; design: scale not given: the % may be the effect or the level left; procedure, shortened: as §7

| Compound | EC50 (Plasmodium falciparum [1]) [nM] | EC50 (Plasmodium falciparum [2]) [nM] | permeability [3] [%] | Papp A→B [4] [×10⁻⁶ cm/s] | Papp B→A [5] [×10⁻⁶ cm/s] | Survival (Plasmodium berghei [15]) [days] | Survival (Plasmodium berghei [16]) [days] | hepatic extraction ratio [18] | hepatic extraction ratio [19] | hepatic extraction ratio [20] | hepatic extraction ratio [21] | other results |
| --- | --- | --- | --- | --- | --- | --- | --- | --- | --- | --- | --- | --- |
| CC1(C)Cn2c(nc(-c3ccc(F)cc3)c2Nc2ccc(F)cc2)CN1C(=O)CN | 82 | 111 | – | – | – | – | – | – | – | – | – | – |
| CC1(C)CN(C(=O)CN)Cc2nc(-c3ccc(F)cc3)c(Nc3ccc(F)cc3)n21 | 80 | 76 | – | – | – | – | – | – | – | – | – | – |
| CC(C)(N)C(=O)N1CCn2c(nc(-c3ccc(F)cc3)c2Nc2ccc(F)cc2)C1(C)C | 10 | 9 | 99.5 | 1.2 | 0.97 | – | – | – | – | – | – | – |
| Cc1ccc(Nc2c(-c3ccc(F)cc3)nc3n2CCN(C(=O)C(C)(C)N)C3(C)C)cc1 | 2 | 4 | 99.5 | 3.5 | 2.37 | 15.3 | 16.7 | – | – | – | – | Vd [6]: 7.5 L/kg; clearance [7]: 36.1 mL/min/kg; half-life [8]: 1080 min; AUC (Mus musculus [9]): 7.607 µM·h; Cmax [10]: 1.64 µM; Tmax [11]: 1 h; half-life [12]: 872 min; AUC (Mus musculus [13]): 32.409 µM·h; F (Mus musculus [14]): 107%; Cmax (Rattus norvegicus [17]): BLD |
| CC(C)(N)C(=O)N1CCn2c(nc(-c3ccc(F)cc3)c2Nc2ccc(F)c(F)c2)C1(C)C | 13 | 7 | – | – | – | – | – | – | – | – | – | – |
| Cc1ccc(Nc2c(-c3ccc(F)cc3)nc3n2CCNC3)cc1 | 161 | 178 | 99.5 | 8.2 | 2.36 | – | – | 0.8 | 0.87 | 0.96 | 0.79 | – |
| Cc1ccc(Nc2c(-c3ccc(F)cc3)nc3n2CC(=O)NC3)cc1 | 1080 | 1170 | 80.9 | 15 | 14.4 | – | – | 0.7 | 0.66 | 0.95 | 0.44 | – |
| Cc1ccc(Nc2c(-c3ccc(F)cc3)nc3n2CC(=O)NC3(C)C)cc1 | 138 | 136 | – | – | – | – | – | 0.72 | 0.72 | – | – | – |
| Cc1ccc(Nc2c(-c3ccc(F)cc3)nc3n2CCNC3(C)C)cc1 | 13 | 13 | 99.9 | 15.6 | 6.96 | – | – | 0.77 | 0.87 | 0.93 | 0.88 | – |
| CC1(C)NCCn2c1nc(-c1ccc(F)cc1)c2Nc1ccc(F)cc1 | 5 | 5 | 99.9 | – | – | 7 | 9.7 | 0.8 | 0.8 | 0.92 | 0.92 | Vd [6]: 1.2 L/kg; clearance [7]: 25.9 mL/min/kg; half-life [8]: 48 min; AUC (Mus musculus [9]): 9.09 µM·h; Cmax [10]: 6.4 µM; Tmax [11]: 1 h; half-life [12]: 177 min; AUC (Mus musculus [13]): 19.447 µM·h; F (Mus musculus [14]): 53%; Activity (Plasmodium berghei [22]): 90%; Survival (Plasmodium berghei [23]): 12 days; AUC(0-t) at 4 h [24]: 0.423 µM·h; Cmax [25]: 202 nM; AUC/dose (Rattus norvegicus [26]): 0.9 min.ug/ml/(mg/kg) |
| C[C@H]1[C@H](OC(=O)CCC(=O)O)O[C@@H]2O[C@@]3(C)CC[C@H]4[C@H](C)CC[C@@H]1[C@@]24OO3 [ARTESUNATE] | – | – | – | – | – | 5.8 | 7 | – | – | – | – | Activity (Plasmodium berghei [22]): 95.6%; Activity (Plasmodium berghei [27]): 99%; Survival (Plasmodium berghei [23]): 12.2 days |
| CCN(CC)CCCC(C)Nc1ccnc2cc(Cl)ccc12 (stereo not drawn) [CHLOROQUINE] | – | – | – | – | – | 9 | 12.5 | – | – | – | – | Activity (Plasmodium berghei [22]): 99.5%; Activity (Plasmodium berghei [28]): 99.6%; Activity (Plasmodium berghei [27]): 99.8%; Survival (Plasmodium berghei [23]): 13.6 days |
